Test results from ChEMBL document CHEMBL4689842, “EUbOPEN Chemogenomics Library wave 1” (2021).
“And” between values parts separate entries of the source, which are not always exact repeats. Equal values may be shown once.

Tested on: Fibroblast
Experiment: Multiplex assay against human fibroblast
Assay type: toxicity, cell-based
In short: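 Phenotypes for tubulin, mitochondrial mass and membrane permeability are expressed as per cents of healthy-nucleus cells. Cells were stained live at seeding with Hoechst33342, BioTracker Green Microtubule Cytoskeleton Dye, MitoTracker Red and Annexin V Alexa Fluor 680, then imaged after compound addition on a CQ1 microscope at 37°C and 5% CO2. Machine-learning gating in CellPathfinder separated Hoechst high-intensity objects from normal cells, divided normal cells by nuclear state (healthy, pyknosed, fragmented) and divided pyknosed cells into mitotic or apoptotic.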

[1] = 12 h, 1 µM, compound concentration 1 uM, replicate 1
[2] = 12 h, 1 µM, compound concentration 1 uM, replicate 2
[3] = 12 h, 10 µM, compound concentration 10 uM, replicate 1
[4] = 12 h, 10 µM, compound concentration 10 uM, replicate 2
[5] = 24 h, 1 µM, compound concentration 1 uM, replicate 1
[6] = 24 h, 1 µM, compound concentration 1 uM, replicate 2
[7] = 24 h, 10 µM, compound concentration 10 uM, replicate 1
[8] = 24 h, 10 µM, compound concentration 10 uM, replicate 2
[9] = 48 h, 1 µM, compound concentration 1 uM, replicate 1
[10] = 48 h, 1 µM, compound concentration 1 uM, replicate 2
[11] = 48 h, 10 µM, compound concentration 10 uM, replicate 1
[12] = 48 h, 10 µM, compound concentration 10 uM, replicate 2

## CN(C)C(=O)C(CCN1CCC(O)(c2ccc(Cl)cc2)CC1)(c1ccccc1)c1ccccc1.Cl [LOPERAMIDE HYDROCHLORIDE]
[1]
  Population Apoptotic (%): 54%
  Population Fragmented Nuclei (%): 26%
  Population Healthy Nuclei (%): 42%
  Population Hoechst High Intensity Objects (%): 12%
  Population Membrane Permeable-Phenotype (%): 19%
  Population Mitochondria Different-Phenotype (%): 19%
  Population Mitotic Cells (%): 45%
  Population Normal (%): 87%
  Population Pyknosed Nuclei (%): 31%
  Population Tubulin-Different-Phenotype (%): 54%
  Total Cell Count: 155
[2]
  Population Apoptotic (%): 25%
  Population Fragmented Nuclei (%): 5%
  Population Healthy Nuclei (%): 88%
  Population Hoechst High Intensity Objects (%): 7%
  Population Membrane Permeable-Phenotype (%): 11%
  Population Mitochondria Different-Phenotype (%): 90%
  Population Mitotic Cells (%): 75%
  Population Normal (%): 92%
  Population Pyknosed Nuclei (%): 6%
  Population Tubulin-Different-Phenotype (%): 65%
  Total Cell Count: 55
[3]
  Population Apoptotic (%): 64%
  Population Fragmented Nuclei (%): 23%
  Population Healthy Nuclei (%): 29%
  Population Hoechst High Intensity Objects (%): 12%
  Population Membrane Permeable-Phenotype (%): 0%
  Population Mitochondria Different-Phenotype (%): 87%
  Population Mitotic Cells (%): 35%
  Population Normal (%): 87%
  Population Pyknosed Nuclei (%): 46%
  Population Tubulin-Different-Phenotype (%): 92%
  Total Cell Count: 158
[4]
  Population Apoptotic (%): 82%
  Population Fragmented Nuclei (%): 8%
  Population Healthy Nuclei (%): 48%
  Population Hoechst High Intensity Objects (%): 6%
  Population Membrane Permeable-Phenotype (%): 94%
  Population Mitochondria Different-Phenotype (%): 100%
  Population Mitotic Cells (%): 17%
  Population Normal (%): 93%
  Population Pyknosed Nuclei (%): 43%
  Population Tubulin-Different-Phenotype (%): 100%
  Total Cell Count: 64
[5]
  Population Apoptotic (%): 45%
  Population Fragmented Nuclei (%): 22%
  Population Healthy Nuclei (%): 52%
  Population Hoechst High Intensity Objects (%): 12%
  Population Membrane Permeable-Phenotype (%): 19%
  Population Mitochondria Different-Phenotype (%): 20%
  Population Mitotic Cells (%): 54%
  Population Normal (%): 87%
  Population Pyknosed Nuclei (%): 25%
  Population Tubulin-Different-Phenotype (%): 55%
  Total Cell Count: 157
[6]
  Population Apoptotic (%): 53%
  Population Fragmented Nuclei (%): 5%
  Population Healthy Nuclei (%): 71%
  Population Hoechst High Intensity Objects (%): 4%
  Population Membrane Permeable-Phenotype (%): 16%
  Population Mitochondria Different-Phenotype (%): 89%
  Population Mitotic Cells (%): 46%
  Population Normal (%): 95%
  Population Pyknosed Nuclei (%): 22%
  Population Tubulin-Different-Phenotype (%): 62%
  Total Cell Count: 68
[7]
  Population Apoptotic (%): 82%
  Population Fragmented Nuclei (%): 26%
  Population Healthy Nuclei (%): 33%
  Population Hoechst High Intensity Objects (%): 24%
  Population Membrane Permeable-Phenotype (%): 7%
  Population Mitochondria Different-Phenotype (%): 77%
  Population Mitotic Cells (%): 17%
  Population Normal (%): 75%
  Population Pyknosed Nuclei (%): 39%
  Population Tubulin-Different-Phenotype (%): 92%
  Total Cell Count: 156
[8]
  Population Apoptotic (%): 98%
  Population Fragmented Nuclei (%): 10%
  Population Healthy Nuclei (%): 26%
  Population Hoechst High Intensity Objects (%): 10%
  Population Membrane Permeable-Phenotype (%): 86%
  Population Mitochondria Different-Phenotype (%): 95%
  Population Mitotic Cells (%): 1%
  Population Normal (%): 89%
  Population Pyknosed Nuclei (%): 62%
  Population Tubulin-Different-Phenotype (%): 95%
  Total Cell Count: 70
[9]
  Population Apoptotic (%): 67%
  Population Fragmented Nuclei (%): 29%
  Population Healthy Nuclei (%): 46%
  Population Hoechst High Intensity Objects (%): 14%
  Population Membrane Permeable-Phenotype (%): 8%
  Population Mitochondria Different-Phenotype (%): 9%
  Population Mitotic Cells (%): 32%
  Population Normal (%): 85%
  Population Pyknosed Nuclei (%): 23%
  Population Tubulin-Different-Phenotype (%): 56%
  Total Cell Count: 155
[10]
  Population Apoptotic (%): 75%
  Population Fragmented Nuclei (%): 34%
  Population Healthy Nuclei (%): 62%
  Population Hoechst High Intensity Objects (%): 12%
  Population Membrane Permeable-Phenotype (%): 12%
  Population Mitochondria Different-Phenotype (%): 8%
  Population Mitotic Cells (%): 25%
  Population Normal (%): 87%
  Population Pyknosed Nuclei (%): 3%
  Population Tubulin-Different-Phenotype (%): 70%
  Total Cell Count: 137
[11]
  Population Apoptotic (%): 86%
  Population Fragmented Nuclei (%): 36%
  Population Healthy Nuclei (%): 38%
  Population Hoechst High Intensity Objects (%): 36%
  Population Membrane Permeable-Phenotype (%): 2%
  Population Mitochondria Different-Phenotype (%): 70%
  Population Mitotic Cells (%): 13%
  Population Normal (%): 63%
  Population Pyknosed Nuclei (%): 25%
  Population Tubulin-Different-Phenotype (%): 70%
  Total Cell Count: 139
[12]
  Population Apoptotic (%): 90%
  Population Fragmented Nuclei (%): 37%
  Population Healthy Nuclei (%): 52%
  Population Hoechst High Intensity Objects (%): 45%
  Population Membrane Permeable-Phenotype (%): 0%
  Population Mitochondria Different-Phenotype (%): 85%
  Population Mitotic Cells (%): 9%
  Population Normal (%): 54%
  Population Pyknosed Nuclei (%): 9%
  Population Tubulin-Different-Phenotype (%): 88%
  Total Cell Count: 214

## C[C@H]1Oc2cc(cnc2N)-c2c(nn(C)c2C#N)CN(C)C(=O)c2ccc(F)cc21 [LORLATINIB]
[1]
  Population Apoptotic (%): 60% and 68%
  Population Fragmented Nuclei (%): 26% and 17%
  Population Healthy Nuclei (%): 55% and 68%
  Population Hoechst High Intensity Objects (%): 19% and 8%
  Population Membrane Permeable-Phenotype (%): 20% and 11%
  Population Mitochondria Different-Phenotype (%): 7% and 4%
  Population Mitotic Cells (%): 40% and 31%
  Population Normal (%): 80% and 91%
  Population Pyknosed Nuclei (%): 17% and 14%
  Total Cell Count: 210 and 172
[2]
  Population Apoptotic (%): 42% and 64%
  Population Fragmented Nuclei (%): 63% and 54%
  Population Healthy Nuclei (%): 25% and 15%
  Population Hoechst High Intensity Objects (%): 34% and 31%
  Population Membrane Permeable-Phenotype (%): 33% and 28%
  Population Mitotic Cells (%): 57% and 35%
  Population Normal (%): 65% and 68%
  Population Pyknosed Nuclei (%): 11% and 30%
  Population Tubulin-Different-Phenotype (%): 40% and 57%
  Total Cell Count: 91 and 67
[5]
  Population Apoptotic (%): 55% and 64%
  Population Fragmented Nuclei (%): 22% and 24%
  Population Healthy Nuclei (%): 56% and 66%
  Population Hoechst High Intensity Objects (%): 14% and 12%
  Population Membrane Permeable-Phenotype (%): 15% and 6%
  Population Mitotic Cells (%): 44% and 35%
  Population Normal (%): 85% and 87%
  Population Pyknosed Nuclei (%): 21%
  Total Cell Count: 201 and 190
[6]
  Population Apoptotic (%): 57% and 40%
  Population Fragmented Nuclei (%): 55% and 65%
  Population Hoechst High Intensity Objects (%): 36% and 33%
  Population Membrane Permeable-Phenotype (%): 33% and 20%
  Population Mitochondria Different-Phenotype (%): 0% and 13%
  Population Mitotic Cells (%): 42% and 60%
  Population Normal (%): 63% and 66%
  Population Tubulin-Different-Phenotype (%): 33% and 26%
  Total Cell Count: 60 and 87
